The target in data set [1] is T1, 3-oxo-5-alpha-steroid 4-dehydrogenase 1 (Homo sapiens, UniProt P18405).
T1 sequence (P18405 whole entry): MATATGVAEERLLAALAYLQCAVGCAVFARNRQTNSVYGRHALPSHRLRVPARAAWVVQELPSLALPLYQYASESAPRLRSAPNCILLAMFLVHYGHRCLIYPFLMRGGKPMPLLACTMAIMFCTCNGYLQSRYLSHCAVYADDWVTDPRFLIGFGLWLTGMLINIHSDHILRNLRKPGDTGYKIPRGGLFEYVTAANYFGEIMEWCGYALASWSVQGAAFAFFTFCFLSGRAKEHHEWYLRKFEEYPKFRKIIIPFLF
Put plainly: Inhibitory concentration against human recombinant steroid 5-alpha-reductase type I in stably transfected chinese hamster ovary (CHO) 1827 cells using [3H]testosterone. In a few lines: (§1)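 Intact stably transfected CHO 1827 cells expressing human recombinant 5αR-1 were incubated 30 min with [3H]-testosterone at its Km (2 μM) plus inhibitor over 10^-9–10^-5 M. IC50 was obtained by four-parameter logistic fit. Finasteride served as reference inhibitor across repeated assays.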

For data set [2], the target named is T1, 3-oxo-5-alpha-steroid 4-dehydrogenase 1. Briefly: Log of inhibitory concentration against human recombinant steroid 5-alpha-reductase type I in stably transfected chinese hamster ovary (CHO) 1827 cells using [3H]testosterone. In a few lines:
as §1

Data set [3] is described as follows: Partition coefficient (logP). It counts as physicochemical. To be noted: octanol/water.
Data set [4] has as its target T2, 3-oxo-5-alpha-steroid 4-dehydrogenase 2 (Homo sapiens, UniProt P31213).
T2 sequence (P31213 whole entry): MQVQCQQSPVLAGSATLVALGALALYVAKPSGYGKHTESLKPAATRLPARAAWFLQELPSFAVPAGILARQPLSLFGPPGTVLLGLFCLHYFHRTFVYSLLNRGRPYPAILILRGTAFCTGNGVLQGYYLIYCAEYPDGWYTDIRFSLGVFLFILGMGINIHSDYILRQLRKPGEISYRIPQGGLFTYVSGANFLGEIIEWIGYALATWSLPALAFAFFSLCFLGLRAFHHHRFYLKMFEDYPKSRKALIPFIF
Put plainly: Inhibitory concentration against human recombinant steroid 5-alpha-reductase type 2 in stably transfected chinese hamster ovary 1827 cells using [3H]testosterone. An outline of the steps:
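Intact stably transfected CHO 1827 cells incubated 30 min with [3H]testosterone at its Km concentration plus inhibitor over 10^-9–10^-5 M. IC50 fitted by four-parameter logistic equation. Finasteride run as reference inhibitor to check interassay reproducibility.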

The text below walks through data of ChEMBL document CHEMBL1148350, “Synthesis, biological activity, and three-dimensional quantitative structure-activity relationship model for a series of benzo[c]quinolizin-3-ones, nonsteroidal inhibitors of human steroid 5alpha-reductase 1” (J Med Chem, 2004).

As a reminder, the IC50 is the point on the concentration scale where inhibition reaches its midpoint. Broadly, the logP is a log measure of how a compound divides between an organic and an aqueous phase. High values mean a more lipophilic compound, low ones a more hydrophilic compound.

As for `CC1=C2CCc3cc(C(=O)Oc4ccc(C)cc4)ccc3N2CCC1=O`, the IC50 in data set [1] and in data set [2] was 1050 nM throughout. The same molecule gave a logP in data set [3] of 4.05.
For `CC1=C2CCc3cc(C(=O)Oc4ccccc4)ccc3N2CCC1=O`, the results for the IC50 in data set [1] and in data set [2] were 942 nM and 933 nM, respectively. In addition, in data set [3], the logP stood at 4.64.
Turning to `COC(=O)c1ccc2c(c1)CCC1=C(C)C(=O)CCN12`, the 50% inhibitory concentration (IC50) in data set [1] and in data set [2] was 117 nM each time. In data set [3], this molecule had a logP of 3.13.
As to `COC(=O)c1cccc(OC(=O)c2ccc3c(c2)CCC2=C(C)C(=O)CCN23)c1`, the IC50 in data set [1] was 965 nM; in data set [2] it was 955 nM. Also, the logP in data set [3] amounted to 4.86.
The like results for `CC1=C2CCc3cc(-c4cccnc4)ccc3N2CCC1=O` were, in that order, 170 nM, 170 nM and 3.35.
The like results for `CC1=C2CCc3cc(C(=O)OC(C)(C)C)ccc3N2CCC1=O` were, in that order, 1000 nM, 1000 nM and 4.37.
On to `CC1=C2CCc3cc(OCc4ccccc4Cl)ccc3N2CCC1=O`, for which the IC50 in data set [1] was 194 nM; in data set [2] it was 195 nM. The logP in data set [3] was determined as 5.35.
For `CC1=C2CCc3cc(C(=O)Oc4ccc(C(C)(C)C)cc4)ccc3N2CCC1=O`, the IC50 in data set [1] was 560 nM; in data set [2] it was 562 nM. Moreover, the logP in data set [3] was found to be 6.47.
The corresponding values for `CC1=C2CCc3cc(C#Cc4ccccc4)ccc3N2CCC1=O` are 8.75 nM, 8.71 nM and 5.49.
For the molecule `CC1=C2CCc3cc(/C=C/c4ccccc4)ccc3N2CCC1=O`, the IC50 in data set [1] and in data set [2] was 380 nM in each case. Further, the logP in data set [3] came to 5.54.
On to `CC1=C2CCc3cc(OCc4ccc(C(F)(F)F)cc4C(F)(F)F)ccc3N2CCC1=O`, for which the IC50 in data set [1] was 149 nM; in data set [2], 148 nM. In addition, in data set [3], the logP was found to be 6.41.
As for `COC(=O)c1ccc(OC(=O)c2ccc3c(c2)CCC2=C(C)C(=O)CCN23)cc1`, the results for the IC50 in data set [1] and in data set [2] were 121 nM and 120 nM, respectively. In data set [3], the logP came to 4.86.
Regarding `CC1=C2CCc3cc(-c4ccccc4)ccc3N2CCC1=O`, the IC50 is 128 nM in data set [1] and 129 nM in data set [2]. For the same molecule, the logP in data set [3] came to 4.74.
On to `CC1=C2CCc3cc(OCc4ccccc4)ccc3N2CCC1=O`, for which the results for the IC50 in data set [1] and in data set [2] were 111 nM and 112 nM, respectively. The molecule also showed a logP in data set [3] of 4.64.
Regarding `CC1=C2CCc3cc(Cl)ccc3N2CCC1=O`, the figures for the IC50 in data set [1] and in data set [2] were 5.8 nM and 5.62 nM, respectively. In addition, the logP in data set [3] worked out at 3.73.
The like results for `CC1=C2CCc3cc(-c4cccs4)ccc3N2CCC1=O` were, in that order, 79 nM, 79.4 nM and 4.62.
Take `CCc1ccc2c(c1)CCC1=C(C)C(=O)CCN12`: the IC50 in data set [1] is 14 nM; in data set [2], 14.1 nM. In data set [3], this molecule had a logP of 3.88.
As for `CC1=C2CCc3cc(C)ccc3N2CCC1=O`, in data set [3], the logP was 3.35.
For the molecule `CC1=C2CCc3ccccc3N2CCC1=O`, the logP in data set [3] turned out to be 2.85.
Take `CC1=C2CCc3cc(C(=O)OCc4ccccc4)ccc3N2CCC1=O`: the IC50 was 96.8 nM in data set [1] and 97.7 nM in data set [2]. The logP in data set [3] came to 4.96.
As to `CC1=C2CCc3cc(OCc4ccc(C(F)(F)F)cc4)ccc3N2CCC1=O`, the figures for the IC50 in data set [1] and in data set [2] were 83.7 nM and 83.2 nM, respectively. The molecule further yielded a logP in data set [3] of 5.52.
The like results for `C=Cc1ccc2c(c1)CCC1=C(C)C(=O)CCN12` were, in that order, 21.6 nM, 21.4 nM and 3.57.
As for `CC1=C2CCc3cc(C(=O)OC(C)C)ccc3N2CCC1=O`, the results for the IC50 in data set [1] and in data set [2] were 731 nM and 724 nM, respectively. Moreover, the logP in data set [3] is 3.97.
On to `CC1=C2CCc3cc(/C=C\c4ccccc4)ccc3N2CCC1=O`, for which the IC50 is 14.2 nM in data set [1] and 14.1 nM in data set [2]. This molecule had a logP in data set [3] of 5.54.
Consider `CC1=C2CCc3cc(OCc4cccc(Cl)c4)ccc3N2CCC1=O`, for which the half-maximal inhibitory concentration (IC50) in data set [1] is 93 nM; in data set [2], 93.3 nM. The logP in data set [3] is 5.35.
Consider `O=C1C=C2CCc3cc(Cl)ccc3N2CC1`, for which, in data set [3], the logP worked out at 3.22.
Take `CC1=C2CCc3cc(-c4ccco4)ccc3N2CCC1=O`: the IC50 in data set [1] is 133 nM; in data set [2], 132 nM. Also, in data set [3], the logP amounted to 4.12.
Consider `CC(C)(C)NC(=O)[C@H]1CC[C@H]2[C@@H]3CC[C@H]4NC(=O)C=C[C@]4(C)[C@H]3CC[C@]12C` [FINASTERIDE], for which the IC50 in data set [4] was found to be 21 nM.
For the molecule `CCOC(=O)c1ccc2c(c1)CCC1=C(C)C(=O)CCN12`, the IC50 in data set [1] was 221 nM; in data set [2] it was 219 nM. The lipophilicity (logP) in data set [3] amounted to 3.66.
The corresponding values for `COc1ccc2c(c1)CCC1=C(C)C(=O)CCN12` are 178 nM, 182 nM and 2.87.
Consider `CC1=C2CCc3cc(Br)ccc3N2CCC1=O`, for which the IC50 in data set [1] is 8.1 nM; in data set [2] it was 8.13 nM. The molecule also gave a logP in data set [3] of 3.88.
For the molecule `CC1=C2CCc3cc(OCc4ccc(Cl)cc4)ccc3N2CCC1=O`, the IC50 in data set [1] is 92.9 nM; in data set [2] it was 93.3 nM. The logP in data set [3] was 5.35.
With `Cc1ccc2c(c1)CCC1=CC(=O)CCN12`, the logP in data set [3] worked out at 2.83.
`O=C1C=C2CCc3ccccc3N2CC1`: the logP in data set [3] was 2.33.
For `CC1=C2CCc3cc(OCc4cc(C(F)(F)F)ccc4C(F)(F)F)ccc3N2CCC1=O`, the IC50 in data set [1] was 393 nM; in data set [2], 389 nM. Besides, the logP in data set [3] came out at 6.41.
